Reference: ChEMBL document CHEMBL3421570, “Combinatorial Libraries As a Tool for the Discovery of Novel, Broad-Spectrum Antibacterial Agents Targeting the ESKAPE Pathogens” (J Med Chem, 2015)
Values after ≈ are worked out from the molar mass of the structure shown. Active and inactive are the calls of the source. The rule behind the calls is not given here.

How the values were obtained:
Klebsiella pneumoniae [1] = assay: Antimicrobial activity against Klebsiella pneumoniae assessed as inhibition of microbial growth at 45 uM after 24 hrs; assay type: functional, organism-based
Outline: (§1)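 Broth microdilution single-concentration read: overnight cultures diluted 1:1000, compound in DMF (≤2.0%) added, 37°C for 24 h, growth inhibition scored visually by lack of turbidity; triplicate. Gram-positives grown in TSB, Gram-negatives in LB.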

Acinetobacter baumannii [2] = assay: Antimicrobial activity against Acinetobacter baumannii assessed as inhibition of microbial growth at 45 uM after 24 hrs; assay type: functional, organism-based; outline: as §1
Staphylococcus aureus [3] = assay: Ratio of MIC for Staphylococcus aureus measured after 8 cycle passage to MIC for wild type Staphylococcus aureus; assay type: functional
[4] = Selectivity index, ratio of IC50 for human A549 cells to MIC for Klebsiella pneumoniae
Staphylococcus aureus [5] = assay: Antimicrobial activity against Staphylococcus aureus USA300 strain FPR3757 infected in mouse model of lethal peritonitis assessed as mouse survival at 2 uM, im dosed 1 hr post infection and measured after 5 days post infection; assay type: functional, organism-based
Outline: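 Mice, six per group, infected i.p. with 1 × 10^8 CFU ml−1 S. aureus USA300 FPR3757 in PBS with 5% mucin. Compound given i.m. at 2 μM 1 h later; vehicle 45% w/v (2-hydroxypropyl)-β-cyclodextrin in water i.v.; vancomycin i.v. as control. Monitored twice daily for 5 days, pre-moribund animals euthanized. Survival compared by log-rank test.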

Staphylococcus aureus [6] = assay: Antimicrobial activity against Staphylococcus aureus assessed as inhibition of microbial growth after 24 hrs; assay type: functional
Outline: (§2)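 Broth microdilution against multidrug-resistant clinical ESKAPE isolates. Overnight cultures (TSB for Gram-positives, LB for Gram-negatives) diluted 1:1000 in fresh medium, compound in DMF (≤2.0% DMF) added at decreasing concentrations, 37°C.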

Staphylococcus aureus [7] = assay: Antimicrobial activity against Staphylococcus aureus assessed as inhibition of microbial growth at 45 uM after 24 hrs; assay type: functional, organism-based; outline: as §1
[8] = Induction of hemolysis in human RBC at 10 uM incubated for 15 mins; assay type: cell-based, Erythrocyte; details: red blood cells, read-out: Activity
Outline: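 Human RBCs from whole blood, resuspended 20% v/v in HA buffer (NaCl, CaCl2), compound 10 μM, 15 min at 37°C. Centrifuged 5,500 g for 1 min, supernatant OD543 read. Percent hemolysis against DMF vehicle (0%) and 1.0% Triton X-100 (100%); triplicate.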

Pseudomonas aeruginosa [9] = assay: Antibiofilm activity against Pseudomonas aeruginosa incubated for 24 hrs followed by biofilm resuspension in PBS and measured after 24 hrs; assay type: functional
Outline: (§3)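 Biofilms grown 24 h in 96-well plates from overnight cultures standardized to OD600 0.5 in fresh medium (human serum only for S. aureus; TSB for Gram-positives, LB for Gram-negatives). Medium then replaced with fresh medium containing a concentration range above and below MIC, 37°C overnight. After 24 h biofilm resuspended in PBS, serially diluted, plated in duplicate, CFU counted after 24 h at 37°C. Activity relative to untreated; three technical replicates; MBEC50 reported.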

Enterobacter cloacae [10] = assay: Bactericidal activity against Enterobacter cloacae after 24 hrs; assay type: functional
Pseudomonas aeruginosa [11] = assay: Antimicrobial activity against Pseudomonas aeruginosa isolate 1420 assessed as inhibition of microbial growth at 2 uM in presence of 100 uM efflux pump inhibitor reserpine after 24 hrs; assay type: functional, organism-based
Enterococcus faecium [12] = assay: Induction of spontaneous mutation in Enterococcus faecium at 2 to 10 MIC; assay type: functional, organism-based
Enterobacter cloacae [13] = assay: Induction of spontaneous mutation in Enterobacter cloacae at 2 to 10 MIC; assay type: functional, organism-based
Klebsiella pneumoniae [14] = assay: Antimicrobial activity against Klebsiella pneumoniae assessed as inhibition of microbial growth after 24 hrs; assay type: functional; outline: as §2
Enterobacter cloacae [15] = assay: Antimicrobial activity against Enterobacter cloacae assessed as inhibition of microbial growth at 45 uM after 24 hrs; assay type: functional, organism-based; outline: as §1
[16] = Selectivity index, ratio of IC50 for human A549 cells to MIC for Staphylococcus aureus
[17] = Selectivity index, ratio of IC50 for human A549 cells to MIC for Enterococcus faecium
Staphylococcus aureus [18] = assay: Antibiofilm activity against Staphylococcus aureus incubated for 24 hrs followed by biofilm resuspension in PBS and measured after 24 hrs; assay type: functional; outline: as §3
Acinetobacter baumannii [19] = assay: Antimicrobial activity against Acinetobacter baumannii assessed as inhibition of microbial growth after 24 hrs; assay type: functional; outline: as §2
Acinetobacter baumannii [20] = assay: Bactericidal activity against Acinetobacter baumannii after 24 hrs; assay type: functional
[21] = Cytotoxicity against human A549 cells assessed as cell viability recovery at 225 uM after 48 hrs by MTT assay; assay type: cell-based; details: read-out: Activity
Outline: (§4)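 A549 cells grown in F-12K with L-glutamine, 10% FBS, 1% penicillin-streptomycin, seeded at 1.0 × 10^5 ml−1, allowed to adhere 24 h (37°C, 5% CO2), then exposed to compound in 45% w/v (2-hydroxypropyl)-β-cyclodextrin vehicle for 48 h. MTT 4 h, formazan solubilized in DMSO, absorbance 540 nm. Percent recovery versus vehicle-only; IC50 derived; at least three independent experiments.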

Acinetobacter baumannii [22] = assay: Induction of spontaneous mutation in Acinetobacter baumannii at 2 to 10 MIC; assay type: functional, organism-based
[23] = Selectivity index, ratio of IC50 for human A549 cells to MIC for Pseudomonas aeruginosa
Enterococcus faecium [24] = assay: Antimicrobial activity against Enterococcus faecium assessed as inhibition of microbial growth at 45 uM after 24 hrs; assay type: functional, organism-based; outline: as §1
Acinetobacter baumannii [25] = assay: Antibiofilm activity against Acinetobacter baumannii incubated for 24 hrs followed by biofilm resuspension in PBS and measured after 24 hrs; assay type: functional; outline: as §3
Pseudomonas aeruginosa [26] = assay: Antimicrobial activity against Pseudomonas aeruginosa assessed as inhibition of microbial growth at 45 uM after 24 hrs; assay type: functional, organism-based; outline: as §1
Pseudomonas aeruginosa [27] = assay: Antimicrobial activity against Pseudomonas aeruginosa assessed as inhibition of microbial growth after 24 hrs; assay type: functional; outline: as §2
Enterococcus faecium [28] = assay: Bactericidal activity against Enterococcus faecium after 24 hrs; assay type: functional
Staphylococcus aureus [29] = assay: Bactericidal activity against methicillin-resistant Staphylococcus aureus at MIC measured after drug wash out after 120 mins by time kill assay; assay type: functional
Outline: (§5)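 MRSA from stationary phase was regrown 3 h in TSB and seeded at OD600 0.5. […] After 120 min, cells were centrifuged and washed, serially diluted and plated for CFU. Percent recovery is relative to no-drug controls.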

Enterobacter cloacae [30] = assay: Antibiofilm activity against Enterobacter cloacae incubated for 24 hrs followed by biofilm resuspension in PBS and measured after 24 hrs; assay type: functional; outline: as §3
Pseudomonas aeruginosa [31] = assay: Induction of spontaneous mutation in Pseudomonas aeruginosa at 2 to 10 MIC; assay type: functional, organism-based; details: 2 to 10 x MIC
[32] = Selectivity index, ratio of IC50 for human A549 cells to MIC for Enterobacter cloacae
Staphylococcus aureus [33] = assay: Induction of spontaneous mutation in Staphylococcus aureus at 2 to 10 MIC; assay type: functional, organism-based
Staphylococcus aureus [34] = assay: Bactericidal activity against methicillin-resistant Staphylococcus aureus assessed as cell survival recovery at MIC measured after drug wash out after 120 mins by time kill assay; assay type: functional; outline: as §5
[35] = Cytotoxicity against human A549 cells assessed as cell viability recovery up to 125 uM after 48 hrs by MTT assay; assay type: cell-based; details: read-out: Activity; outline: as §4
[36] = Selectivity index, ratio of IC50 for human A549 cells to MIC for Acinetobacter baumannii
Enterococcus faecium [37] = assay: Antimicrobial activity against Enterococcus faecium assessed as inhibition of microbial growth after 24 hrs; assay type: functional; outline: as §2
A549 = assay: Cytotoxicity against human A549 cells after 48 hrs by MTT assay; assay type: cell-based; details: A549, 48 h; outline: as §4
Staphylococcus aureus [38] = assay: Effect on bacterial density of methicillin-resistant Staphylococcus aureus at MIC measured over 2 hrs period by time kill assay; assay type: functional, organism-based
Pseudomonas aeruginosa [39] = assay: Antimicrobial activity against Pseudomonas aeruginosa isolate 1420 assessed as inhibition of microbial growth at 2 uM after 24 hrs; assay type: functional, organism-based
Klebsiella pneumoniae [40] = assay: Antibiofilm activity against Klebsiella pneumoniae incubated for 24 hrs followed by biofilm resuspension in PBS and measured after 24 hrs; assay type: functional; outline: as §3
Pseudomonas aeruginosa [41] = assay: Bactericidal activity against Pseudomonas aeruginosa after 24 hrs; assay type: functional
Klebsiella pneumoniae [42] = assay: Bactericidal activity against Klebsiella pneumoniae after 24 hrs; assay type: functional
Staphylococcus aureus [43] = assay: Bactericidal activity against Staphylococcus aureus after 24 hrs; assay type: functional
Klebsiella pneumoniae [44] = assay: Induction of spontaneous mutation in Klebsiella pneumoniae at 2 to 10 MIC; assay type: functional, organism-based
Enterobacter cloacae [45] = assay: Antimicrobial activity against Enterobacter cloacae assessed as inhibition of microbial growth after 24 hrs; assay type: functional; outline: as §2
Enterococcus faecium [46] = assay: Antibiofilm activity against Enterococcus faecium incubated for 24 hrs followed by biofilm resuspension in PBS and measured after 24 hrs; assay type: functional; outline: as §3

In the case of `CCCCCCCN1C(=N)N(CCCC[C@H]2CNC(=N)N2CCc2cccc(C(F)(F)F)c2)C[C@@H]1CCCC`, the “growth inhibition (GI)” value (Klebsiella pneumoniae [1]) is reported as “Active”, the “growth inhibition (GI)” value (Acinetobacter baumannii [2]) is reported as “Active” and the Ratio (Staphylococcus aureus [3]) is reported as 2. The “Selectivity Index” value [4] was 100, the Activity (Staphylococcus aureus [5]) was “Active” and the MIC (Staphylococcus aureus [6]) was 1.6 µM. For the same compound, the “growth inhibition (GI)” value (Staphylococcus aureus [7]) was “Active”, the hemolysis at 0.25 h, 10 µM [8] was 0.34% and the MBEC50 (Pseudomonas aeruginosa [9]) was 20 µM. The MBC90 (Enterobacter cloacae [10]) was 3.1 µM (≈ 1.71 µg/mL), the “growth inhibition (GI)” value (Pseudomonas aeruginosa [11]) was “Active” and the Activity (Enterococcus faecium [12]) was “inactive”. The Activity (Enterobacter cloacae [13]) was “inactive”, the MIC (Klebsiella pneumoniae [14]) was 1.6 µM and the “growth inhibition (GI)” value (Enterobacter cloacae [15]) was “Active”. For the same compound, the “Selectivity Index” value [16] was 100, the “Selectivity Index” value [17] was 100 and the MBEC50 (Staphylococcus aureus [18]) was 14 µM. It also gave an MIC (Acinetobacter baumannii [19]) of 1.6 µM, an MBC90 (Acinetobacter baumannii [20]) of 3.1 µM (≈ 1.71 µg/mL) and a viability at 48 h, 225 µM [21] of 40%. The Activity (Acinetobacter baumannii [22]) was “inactive”, the “Selectivity Index” value [23] was 100 and the “growth inhibition (GI)” value (Enterococcus faecium [24]) was “Active”. For the same compound, the MBEC50 (Acinetobacter baumannii [25]) was 15 µM, the “growth inhibition (GI)” value (Pseudomonas aeruginosa [26]) was “Active” and the MIC (Pseudomonas aeruginosa [27]) was 1.6 µM. For the same compound, the MBC90 (Enterococcus faecium [28]) was 1.9 µM (≈ 1.05 µg/mL), the “fold change (FC)” value (Staphylococcus aureus [29]) was 2.5 and the MBEC50 (Enterobacter cloacae [30]) was 13 µM. The Activity (Pseudomonas aeruginosa [31]) was “inactive”, the “Selectivity Index” value [32] was 100 and the Activity (Staphylococcus aureus [33]) was “inactive”. For the same compound, the Survival (Staphylococcus aureus [34]) was 0.2%, the viability at 48 h [35] was > 63% and the “Selectivity Index” value [36] was 100. The MIC (Enterococcus faecium [37]) was 1.6 µM, the IC50 (A549) was 164 µM and the Activity (Staphylococcus aureus [38]) was “inactive”. For the same compound, the “growth inhibition (GI)” value (Pseudomonas aeruginosa [39]) was “inactive”, the MBEC50 (Klebsiella pneumoniae [40]) was 7 µM and the MBC90 (Pseudomonas aeruginosa [41]) was 4 µM (≈ 2.2 µg/mL). For the same compound, the MBC90 (Klebsiella pneumoniae [42]) was 2.4 µM (≈ 1.32 µg/mL), the MBC90 (Staphylococcus aureus [43]) was 3.1 µM (≈ 1.71 µg/mL) and the Activity (Klebsiella pneumoniae [44]) was “inactive”. It also gave an MIC (Enterobacter cloacae [45]) of 1.6 µM and an MBEC50 (Enterococcus faecium [46]) of 39 µM.
